GalR3 antag: blocks the human galanin receptor 3; inhibition, % at 3 µM; O60755; HEK293 GalR3-CNG cAMP membrane potential fluorescence; galR3 body fused to GalR1 C-terminus; 360,000 compounds, 0.44% hits;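 active = inhibition above the screen-wide average plus 3 SD, cut at about 13% in these data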;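 note: forskolin and galanin both at EC90 stimulate the cells; cAMP rise reported by CNG channel membrane potential dye signal; 0% = forskolin plus galanin with DMSO and 100% = forskolin alone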
TAAR1 agonist: human TAAR1 agonism | Q96RJ0 | activation, % at 3 µM | 360,000 compounds, 0.99% hits | AID 624467 | CHO RD-HGA16 TAAR1, Fluo-8 calcium fluorescence; vehicle wells 0%, saturating PEA agonist 100%;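 active = activation above the mean activation of all test compounds in the run plus 3 SD, cut at about 38% in these data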
Target sequence (Q96RJ0 whole entry, looked up): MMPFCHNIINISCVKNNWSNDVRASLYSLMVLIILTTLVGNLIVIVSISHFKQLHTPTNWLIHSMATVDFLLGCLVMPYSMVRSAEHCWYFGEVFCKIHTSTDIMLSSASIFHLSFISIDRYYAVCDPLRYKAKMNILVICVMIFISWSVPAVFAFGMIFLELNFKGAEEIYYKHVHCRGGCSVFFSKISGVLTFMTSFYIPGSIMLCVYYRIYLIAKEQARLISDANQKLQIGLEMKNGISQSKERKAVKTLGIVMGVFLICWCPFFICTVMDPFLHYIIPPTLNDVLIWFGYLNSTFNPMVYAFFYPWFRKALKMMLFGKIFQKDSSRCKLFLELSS
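Test system: RD-HGA16 (CHO) cells co-expressing Gα16 and hTAAR1 / Benchmarks: DMSO vehicle as 0%, PEA at EC100 as 100% / Repeats: no replicates (n 1) / Measure: % activation from peak over basal fluorescence ratio, DMSO-to-PEA scaled / Timing: 17-24 h plating, Fluo-8 75 min 37 °C, 30 min RT / Technique: kinetic Fluo-8 calcium fluorescence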
TAAR1 antagonist: antagonists of human TAAR1; Q96RJ0; CHO RD-HGA16 TAAR1, Fluo-8 calcium fluorescence, antagonist; inhibition, % at 3 µM; 360,000 compounds, 1.5% hits; AID 624466;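 active = inhibition above a per-plate cutoff, the mean inhibition of test compounds on that plate plus 3 SD, cut at about 49% in these data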;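 note: 0% = DMSO plus EC80 beta-PEA response and 100% = DMSO alone without agonist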
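Assay system: RD-HGA16 CHO cells with stable hTAAR1 and Gα16 / Reagent: EC80 β-phenethylamine stimulus / Doses: 3 µM, single point / Timing: dye loading 75 min at 37 °C, then 30 min room temperature / Measured by: Fluo-8 intracellular calcium dye fluorescence, real-time kinetic reads / Controls: vehicle wells and EC80 agonist wells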
OX1R antag-1: blocks the human orexin 1 receptor | 330,000 compounds, 0.43% hits | AID 434989 | CHO/OX1R cells, Fluo-8 calcium fluorescence, orexin A | inhibition, % at 5 µM | O43613;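 active = inhibition above its plate's threshold, mean inhibition of all tested compounds on the plate plus 3 SD, cut at about 37% in these data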;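 note: 0% = orexin A challenge wells and 100% = SB-334867-A antagonist wells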
Target sequence (O43613 whole entry, looked up): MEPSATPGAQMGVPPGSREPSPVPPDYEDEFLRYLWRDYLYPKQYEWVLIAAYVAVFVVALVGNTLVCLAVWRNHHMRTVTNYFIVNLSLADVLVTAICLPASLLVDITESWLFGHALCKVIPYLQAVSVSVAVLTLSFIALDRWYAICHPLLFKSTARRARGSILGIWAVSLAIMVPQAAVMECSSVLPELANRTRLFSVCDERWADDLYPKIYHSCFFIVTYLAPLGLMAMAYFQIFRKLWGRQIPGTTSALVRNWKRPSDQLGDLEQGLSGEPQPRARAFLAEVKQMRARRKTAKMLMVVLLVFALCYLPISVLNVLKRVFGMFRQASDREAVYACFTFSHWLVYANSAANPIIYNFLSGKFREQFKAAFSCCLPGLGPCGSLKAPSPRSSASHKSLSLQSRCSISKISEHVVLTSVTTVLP
CHO parental Ca: signal in parental CHO cells, OX1R antagonist counter-screen; inhibition, % at 5.6 µM; 330,000 compounds, 0.63% hits; parental CHO-K1, ATP-induced calcium, Fluo-8 fluorescence;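 active = inhibition above that plate's mean sample inhibition plus 3 SD, cut at about 26% in these data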;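 note: 0% = ATP-challenged DMSO wells and 100% = DMSO wells without ATP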
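Assay system – parental CHO cells · Reagent – ATP stimulus · Detection – intracellular calcium via Fluo-8 no-wash fluorescent dye · Evaluation – percent inhibition of ATP-evoked calcium rise, normalized to controls · Controls – ATP wells versus no-ATP DMSO wells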
OX1R antag-2: blocks the human orexin 1 receptor. O43613. OX1R-expressing cells, FRET antagonist read-out. inhibition, % at 6.6 µM. 330,000 compounds, 1.8% hits. AID 485270; in the data active = inhibition mostly above about 38%, no sharp cut-off; inactive = mostly below about 40%;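 note: 0% = agonist challenge alone and 100% = reference antagonist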
* hit, by the source's call; . = not tested or not shown. This is a sample that favours compounds with a hit; in the whole collection about 4.3% have one here.

SMILES | GalR3 antag | TAAR1 agonist | TAAR1 antagonist | OX1R antag-1 | CHO parental Ca | OX1R antag-2
O=C1NC(=Nc2ccc(O)cc2)S/C1=C/c1ccco1 | -6.1 | 6.7 | -4.2 | -15.2 | 3.3 | 33.4
OC[C@H]1O[C@@H](c2nc(-c3ccc4[nH]ccc4c3)no2)[C@H](O)[C@@H](O)[C@H]1O | -2.4 | 1.6 | -11.4 | . | . | .
O=C(NC1CCN(Cc2ccccc2)CC1)C1CCCN(S(=O)(=O)c2cccc3nonc23)C1 (stereo not drawn) | -3.8 | 6.9 | 8.4 | -19.2 | -18.7 | 70.1*
Cc1nc2ccc(N=NC3=C(O)CCCC3=O)cc2s1 | -3.1 | 1.0 | -9.0 | -1.9 | -8.7 | 29.6
COc1ccccc1NC(=O)/C=C/c1cc([N+](=O)[O-])ccc1OC(F)F | -5.4 | -2.7 | -8.0 | -12.7 | -3.2 | 24.5
O=[N+]([O-])c1cnn2cc(Br)cnc12 | -0.1 | 2.0 | -14.5 | -14.2 | 2.1 | 73.8*
O=C1C(=O)N(CCN2CCOCC2)C(c2cccnc2)/C1=C(/O)c1ccccc1 (stereo not drawn) | . | . | . | -4.4 | 16.9 | 6.8
COc1ccc(C(=O)COC(=O)c2cc(=O)c3ccccc3o2)c(OC)c1 | -4.5 | 1.0 | -3.3 | . | . | .
CC(C)Cn1cnc2c(c(-c3ccccc3)c(-c3ccccc3)n2Cc2ccco2)c1=N | -10.7 | 41.9* | -7.9 | -17.9 | -27.6 | -1.9
O=C(NCC1CCN(Cc2ccccc2F)CC1)C1CCCN(c2ncnc3c2nc2n3CCCCC2)C1 (stereo not drawn) | 14.8* | -0.9 | -25.7 | -29.6 | -21.3 | 13.4
OC1(c2ccc(OC(F)F)cc2)CSC(=Nc2cccnc2)N1Cc1ccco1 (stereo not drawn) | -11.7 | 10.2 | 57.5* | . | . | .
N#Cc1cc(C(=O)c2ccccc2OCC(=O)Nc2ccccc2)cn(C2CCCCC2)c1=O | -1.1 | 8.8 | -0.6 | -21.1 | -14.7 | 14.8
COc1ccc(OC)c(-c2cc(C3CCN(c4cc(Cl)nc(N)n4)CC3)[nH]n2)c1 | -6.1 | 22.8 | 55.9* | 6.0 | 1.5 | 25.3
Cn1cccc1/C=C1\SC(=Nc2ccc(O)cc2)NC1=O | 1.6 | 2.2 | -14.0 | -12.9 | -22.5 | 15.4
COc1ccc(NC(=S)NC(NC(=O)c2cccc(Cl)c2)C(Cl)(Cl)Cl)c([N+](=O)[O-])c1 (stereo not drawn) | -2.6 | 28.6 | 10.1 | 7.4 | 26.3* | 30.8
COC(=O)c1ccc(COC(=O)c2[nH]c(C)c(C(C)=O)c2C)o1 | 6.8 | 10.6 | 12.0 | 11.3 | 38.1* | 44.9
Cc1onc(-c2c(F)cccc2Cl)c1C(=O)N(C)CCc1ccccn1 | -0.1 | 1.6 | -13.7 | 4.6 | -7.8 | 8.6
COC(=O)c1sc(-c2ccc(Cl)cc2)cc1NC(=O)CSCC(=O)O | 0.8 | 10.2 | 2.5 | -2.5 | 5.1 | 4.8
CCOC(=O)c1c(C)oc2c1c(CN1CCN(C(=O)OCC)CC1)c(O)c1ccccc12 | 0.0 | 4.4 | 12.0 | 1.4 | -14.6 | 69.8*
Cc1ccccc1OCC(=O)N1N=C(C(F)(F)F)CC1(O)C(C)(C)C (stereo not drawn) | -4.3 | 11.0 | 5.8 | 17.3 | 33.0* | 23.2
COc1ccc2cc3cc(C(=O)NCc4ccco4)oc3nc2c1 | 3.2 | 1.1 | -16.2 | -20.8 | -6.7 | 53.8*
CC1(Oc2cccc(F)c2)CCN(Cc2ccc(-c3ccccn3)cc2)C1 (stereo not drawn) | -7.0 | 2.6 | 0.0 | . | . | .
COc1ccc(-c2cc(C3CCN(c4cc(Cl)nc(N)n4)CC3)[nH]n2)cc1 | -5.0 | 42.7* | 30.7 | -3.6 | -0.6 | 10.1
Cc1nc(SCc2nc3cc(Cl)c(F)cc3[nH]2)c2oc3ccccc3c2n1 | -0.2 | 8.2 | 23.3 | 33.2 | 0.6 | 52.7*
CCC(C)c1ccc(O)c(NC(=S)NC(=O)c2cccs2)c1 (stereo not drawn) | -5.8 | 6.7 | 23.2 | . | . | .
SMILES | GalR3 antag | TAAR1 agonist | TAAR1 antagonist | OX1R antag-1 | CHO parental Ca | OX1R antag-2
Cc1ccc(C)c(NC(=O)CN(C)C(=O)c2ccc(S(=O)(=O)N(C)c3ccccc3)cc2)c1 | -0.6 | 4.9 | -0.1 | -4.2 | -15.2 | 30.3*
N#Cc1cc([N+](=O)[O-])ccc1N1CCN(c2ccccc2O)CC1 | 6.9 | 16.9 | 52.2* | -12.5 | 32.3* | 22.5
COc1ccc(C(=O)Nc2nc(OCC(F)(F)F)cnc2/C=C\c2ccccc2)c(OC)c1 | -0.6 | 1.1 | -10.0 | . | . | .
Cc1ccc(C(=O)OCc2cc3ccccc3[nH]c2=O)cc1 | -3.5 | 42.2* | 32.9 | -4.4 | 11.9 | 8.9
O=C(NC1CCCCC1)c1cccc(N2C(=O)CCC2=O)c1 | -2.3 | 1.0 | -17.9 | . | . | .
COc1ccccc1OCC(=O)NC1CCSc2ccccc21 (stereo not drawn) | -8.2 | -0.9 | 2.4 | -11.9 | -18.9 | 6.2
O=C(COC(=O)CCS(=O)(=O)c1ccccc1)NNC(=O)c1ccc([N+](=O)[O-])cc1 | -5.2 | 0.9 | -20.2 | . | . | .
Cc1ccc(Cl)cc1N1CCN(C(=O)c2cc3c(=O)[nH]c4ccccc4c3n2C)CC1 | 2.6 | 19.4 | 50.9* | 39.9 | 45.2* | 16.9
Cc1ccc(C)c(S(=O)(=O)N2CCCC2CNC(=O)C(=O)NCCc2ccco2)c1 (stereo not drawn) | -6.0 | 12.1 | 46.7 | 11.4 | -14.6 | 58.0*
Cn1c(CC(=O)NNC(=O)c2ccc(Cl)nc2)nc2ccccc21 | -3.3 | 0.9 | 5.8 | -2.6 | -7.3 | 0.0
CCC(Sc1nc(C)cc(=O)[nH]1)C(=O)Nc1sc2c(c1C#N)CCCC2 (stereo not drawn) | -2.7 | 39.5* | -32.3 | -1.6 | -18.3 | 37.1
COc1ccc(NC(C)=O)cc1NS(=O)(=O)c1ccc2c(c1)OCCO2 | -6.2 | 1.2 | 7.8 | 2.6 | -3.5 | -0.5
COc1ccc(CCNC(=O)COC(=O)c2cncc(Br)c2)cc1OC | -6.2 | 1.4 | -6.1 | -9.3 | -4.2 | 6.1
Cc1ccc(NC(=O)CN(C)C(=O)c2ccc(S(=O)(=O)N(C)c3ccccc3)cc2)cc1 | -3.7 | 0.1 | -22.2 | -19.6 | -8.1 | -4.5
COC1CCC2(C)C(=CCC3C4CC(O)CC4(C)CCC32)C1 (stereo not drawn) | -3.4 | 1.5 | 36.3 | . | . | .
Cc1ccc(-c2nn(-c3ccccc3)cc2CN(Cc2ccccc2)C(=O)c2ccco2)o1 | -9.0 | 8.5 | 55.5* | -26.3 | -15.4 | 16.8
CCCCCc1c(C)nc(Nc2ccccc2)[nH]c1=O | -2.6 | 38.1* | -1.5 | 28.0 | 14.5 | 33.6
CC(C)(C)OC(=O)N1CCCC(C(=O)Nc2cccc(C(=O)NCCc3ccccc3)c2)C1 (stereo not drawn) | -3.3 | 13.3 | 48.5* | . | . | .
Cc1ccc(-c2nc3cccnc3s2)cc1NS(=O)(=O)c1cccs1 | . | 1.5 | 7.5 | -13.6 | -14.3 | 40.6*

Bioassay records: PubChem BioAssay, The Scripps Research Institute Molecular Screening Center
